Screening data from PubChem.
APJ ag: agonists of human APJ apelin receptor; P35414; CHO-K1 APJ PathHunter beta-arrestin, luminescence; 0% DMSO wells, 100% apelin; activation, % at 20 µM; 0.11% of 330,000 active; AID 2520;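 active = activation more than six SD over the plate average, tested at 20 µM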;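 also: 0% = DMSO alone and 100% = apelin-13 at 10 nM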
Target sequence (P35414 whole entry, looked up): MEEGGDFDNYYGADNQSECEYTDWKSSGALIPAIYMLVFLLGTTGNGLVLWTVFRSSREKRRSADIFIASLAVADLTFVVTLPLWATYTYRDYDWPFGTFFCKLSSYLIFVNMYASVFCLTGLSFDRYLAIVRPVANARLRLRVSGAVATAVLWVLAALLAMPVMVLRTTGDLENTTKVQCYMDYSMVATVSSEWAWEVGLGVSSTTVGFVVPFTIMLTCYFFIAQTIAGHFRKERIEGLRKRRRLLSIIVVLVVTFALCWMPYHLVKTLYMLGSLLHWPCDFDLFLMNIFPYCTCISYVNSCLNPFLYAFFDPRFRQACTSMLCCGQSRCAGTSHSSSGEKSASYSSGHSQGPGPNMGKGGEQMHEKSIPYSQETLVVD
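Test system: CHO-K1 APJ beta-arrestin complementation cell line. Amount: cell density 1000 per well. Controls: DMSO negative, 10 nM Apelin-13 positive. Signal: luminescent beta-gal fragment complementation, chemiluminescent substrate. Read-out basis: agonist-driven arrestin binding to APJ. Timing: compound stimulation 90 min at 25 °C, detection 60 min.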
NTR1 agonist: agonists of human neurotensin receptor NTR1 | NTR1-U2OS beta-arrestin-GFP spot imaging, agonist mode | activation, % at 20 µM | 0.17% of 330,000 active | P30989;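 active = activation at or above 40% of the spot to cytoplasm intensity ratio, with at least 20 cells analyzed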;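 also: 0% = DMSO without peptide and 100% = 100 nM NTR1 peptide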
APJ antagonist: blocks the human apelin receptor APJ | P35414 | inhibition, % at 20 µM | CHO-K1 APJ beta-arrestin complementation, luminescence | AID 2521 | 0.32% of 330,000 active;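 active = inhibition above about 40% at 20 µM, limit read from the data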;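 also: cells challenged with 10 nM apelin-13 agonist together with compound; plate controls were apelin-13 plus DMSO wells for no effect and DMSO wells lacking apelin-13 for full effect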
HTR2A ag: mouse HTR2A agonism via beta-arrestin recruitment. CHO-K1 mHTR2A beta-arrestin complementation, luminescence; percent of 30 µM serotonin response. activation, % at 7.6 µM. 0.66% of 360,000 active;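 active = activation above a run cutoff, the mean activation of all tested compounds plus 3 SD, cut at about 14% in these data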;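 also: 0% = plate median of compound wells and 100% = 30 µM serotonin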
CXCR6 inh: CXCR6 (human) receptor inhibition | 0.36% of 360,000 active | O00574 | inhibition, % at 20 µM | CHO-K1 PathHunter CXCR6 beta-arrestin, luminescence; in the data active = inhibition above about 34%, passing the limit was not always enough;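 also: antagonist mode with CXCL16 agonist at 10 nM final; 0% = 10 nM CXCL16 with DMSO and 100% = unstimulated wells without agonist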
CCR6 antagonist: CCR6 (human) receptor antagonism; P51684; CHO-K1 CCR6 PathHunter beta-arrestin, luminescence, CCL20-stimulated; inhibition, % at 20 µM; 0.49% of 340,000 active;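 active = compounds whose inhibition of the agonist-driven luminescence signal at 20 µM reaches about 50%, limit read from the data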;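 also: cells stimulated with CCL20 at 14 nM final; plate controls were DMSO with CCL20 for no effect and DMSO without agonist for full effect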
OPRM1 ag: OPRM1 agonism in mouse HTR2A counterscreen; U2OS OPRM1 beta-arrestin PathHunter, luminescence; DMSO 0%, DAMGO 9.3 µM 100%; 5.3% of 2,300 active; activation, % at 9.3 µM; shares compounds with HTR2A ag;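 active = mean activation above the mean of DMSO-only wells plus 3 SD, cut at about 0.5% in these data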
HTR2A ag conf: confirmation of mouse HTR2A serotonin receptor agonists. shares compounds with HTR2A ag. CHO-K1 PathHunter beta-arrestin recruitment, luminescence; DMSO 0%, 30 µM serotonin 100%. activation, % at 7.6 µM. 19% of 2,300 active. AID 624381;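 active = mean activation across triplicates above the hit threshold derived in the original primary screen, cut at about 15% in these data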
* = called active by the depositor; . = no result given. Only some compounds are listed: those with a hit (about 1.5% of all), similar ones and a draw of the others.

SMILES	APJ ag	NTR1 agonist	APJ antagonist	HTR2A ag	CXCR6 inh	CCR6 antagonist	OPRM1 ag	HTR2A ag conf
COc1cccc(COC(=O)C(Cc2ccccc2)NC(=O)c2ccco2)c1 (centres undefined)	.	.	.	17*	-7	.	0	9
CC1CN(C(=O)COC(=O)CSc2ccc([N+](=O)[O-])cc2)CC(C)O1 (centres undefined)	9	0	16	-3	-9	-14	.	.
CC(C)Oc1ccc(S(=O)(=O)N2CCOCC2)cc1NC(=O)CC1OC(=O)c2ccccc21 (centres undefined)	-2	1	21	16*	5	2	0	0
CN(C)S(=O)(=O)c1ccc(C(=O)OCc2nnc(-c3ccccc3)o2)cc1	-6	2	9	-2	3	8	.	.
O=C1N/C(=N/O)S/C1=C\c1ccccc1-n1cccn1	-1	2	-6	16*	-5	-10	0	0
CC1CCCCN1C(=O)COC(=O)CSc1ccc(C(N)=O)cc1[N+](=O)[O-] (centres undefined)	.	.	.	-2	12	11	.	.
Cc1noc(C)c1CSc1ccccc1C(=O)O	0	0	7	4	1	1	.	.
CC(=O)N1CCc2c(sc(NC(=O)Cc3ccc(F)cc3)c2C#N)C1	-7	1	-9	-2	1	-6	.	.
O=C1NC[C@H](CCCCN2CCN(CCC3CCCCC3)C(=O)C2=O)N(CCc2ccc(O)cc2)C1=O	.	.	.	1	-13	.	.	.
Cc1cc(S(=O)(=O)Nc2cccnc2)c(C)s1	-1	-1	8	21*	2	-10	0	-1
O=C(COC(=O)C1CC2CCCC(C1)C2=O)NNC(=O)c1ccc([N+](=O)[O-])cc1 (centres undefined)	18	0	-54	2	-24	0	.	.
Cc1cc(C)cc(-n2c(C)cc(/C=C3\C(=N)N4N=C(CC(C)C)SC4=NC3=O)c2C)c1	-2	3	19	18*	12	16	0	-2
C=C(C)c1cccc(C(C)(C)NC(=O)Nn2cnnc2)c1	-1	-1	11	16*	0	3	-1	16*
Clc1ccc(CN2CCN(c3ccccc3)CC2)cn1	-2	0	11	22*	0	9	0	81*
Cc1ccc(S(=O)(=O)N2CCOCC2)cc1C(=O)Nc1ccc2c(c1)OCCO2	-2	-2	-6	7	-7	-6	.	.
CC(C(=O)NC1CCCCCC1)c1ccc([N+](=O)[O-])cc1 (centres undefined)	-5	1	-14	6	-5	14	.	.
COc1ccc(OC)c(NC(=O)CSc2nc3[nH]c(=O)[nH]c(=O)c3s2)c1	.	.	.	18*	-1	8	-1	1
Cc1c2cnn(-c3ccccc3)c(=O)c2c(C)n1CCCC(=O)NCCN1CCN(C)CC1	-2	0	-18	-1	-3	7	.	.
Cc1nc2c([nH]1)C1(CCN(Cc3ccccc3)CC1)C(C#N)=C(N)O2	2	-2	10	33*	5	6	0	0
CC1(C)CC(=O)C(CC(=O)NC2CCCc3ccccc32)C(=O)C1 (centres undefined)	-1	1	18	-5	-11	0	.	.
CC(=O)c1ccc(Oc2cnccn2)cc1	-1	0	-8	16*	0	-9	0	-2
O=C(NC(=S)Nc1cccc(Cl)c1N1CCCCC1)c1cccs1	-5	35	7	5	16	41	.	.
O=C(c1ccco1)N1CCN(c2nc3ccsc3c(=O)s2)CC1	-4	11	5	42*	2	9	-1	9
CCCCOc1ccc(S(=O)(=O)NC(=O)C2(C)CCN2C(=O)CCc2ccccc2)cc1 (centres undefined)	.	.	.	17*	3	.	0	-2
COc1ccc(NC(=O)CNS(=O)(=O)c2cccs2)cc1	5	2	14	24*	-7	-2	0	-1
SMILES	APJ ag	NTR1 agonist	APJ antagonist	HTR2A ag	CXCR6 inh	CCR6 antagonist	OPRM1 ag	HTR2A ag conf
COC(=O)c1ccccc1NC(=O)N1CCN(S(=O)(=O)c2ccc(Cl)cc2)CC1	-1	4	13	17*	3	21	-1	-3
O=C(c1cc2ccccn2n1)N1CCN(c2ccccn2)CC1	-5	2	5	17*	3	3	0	-4
Cc1ccc(NC(=O)NC(=O)COC(=O)c2ccc(O)cc2O)c(C)c1	.	.	.	15*	0	.	0	-1
Cc1ccc(C(=O)c2nc(C(=O)NCCO)nc3ccccc23)cc1	-4	-1	-2	16*	0	-8	-1	-3
O=C1CN(C(=O)C2CCC(=O)N(CCc3ccc(Cl)cc3)C2)CCN1 (centres undefined)	-3	0	-1	17*	-1	2	-1	2
COCC1CCCCN1C(=O)c1cc(COc2ccc3ncccc3c2)on1 (centres undefined)	1	0	1	20*	-14	12	0	0
CCCOC(=O)c1cc(NC(=O)/C=C/c2ccccc2)ccc1O	-2	6	-21	-3	11	.	.	.
CC(CCC(=O)NN)C1CCC2C3CCC4CC(O)CCC4(C)C3CCC12C (centres undefined)	.	.	.	-3	0	6	.	.
CS(=O)(=O)N(CC(=O)Nc1ccc(S(=O)(=O)N2CCOCC2)cc1)c1cccc(F)c1	2	-1	-27	5	2	2	.	.
O=C(Cn1cc(C(F)(F)F)ccc1=O)Nc1ccc2c(c1)OCO2	.	.	.	17*	4	.	-1	-3
CCOc1cc(-c2c(C)c(CC)nc(N)c2C#N)ccc1O	-1	3	14	3	-6	6	.	.
Cn1c(N)c(C(=O)COC(=O)Cc2ccc(Cl)cc2Cl)c(=O)n(C)c1=O	10	3	16	-8	3	0	.	.
CCCS(=O)(=O)NC(=O)C1(C)CCCN(C(=O)c2c(F)ccc(C)c2F)C1 (centres undefined)	.	.	.	10	1	.	.	.
CC(C)Cn1c(=O)c2ccccc2n2c(CCC(=O)NC3CCN(Cc4ccccc4)CC3)nnc12	2	-1	12	19*	2	17	-1	6
Clc1ccc(CNc2ccc(N3CCN(Cc4ccccc4)CC3)cc2)cc1	7	2	-24	-7	-6	-1	.	.
S=C(NNC(=S)Nc1ccc(Cl)cc1)NNc1ccccc1	.	.	.	5	22	.	.	.
